The text below walks through data of article PMC8354861 (Bioorganic & Medicinal Chemistry, 2021).

The term solubility denotes the dissolved amount per volume that the medium holds. Low readings indicate a poorly soluble substance, high ones a readily soluble substance.

≈ marks a conversion by molar mass, not a printed value. Read-outs that look alike come from different tables or passages of the source. A value given as a limit tells only on which side of the number the result lay.

Series [1] deals with SARS-CoV-2. Description: Antiviral activity against SARS-CoV-2 in Vero E6 cells. It counts as cell-based.
The nature of series [2]: Stability in simulated intestinal fluid. It counts as in vitro ADME. The note with it: SIF with pancreatin. In short, it runs like this: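 Simulated intestinal fluid was made to the USP recipe: KH2PO4, 0.2 M NaOH and 10 g/L pancreatin, adjusted to pH 6.8. Test compound stock (2 μM in DMF) was diluted into the fluid and incubated at 37 °C for up to 24 h, sampled at 0, 1, 2, 3, 4, 6 and 24 h. Reactions were stopped with ice-cold acetonitrile, centrifuged, and supernatants analysed by HPLC.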

Series [3] concerns ICR mice. Description: Acute toxicity study in ICR mice. Format: in vivo. An outline of the steps: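 Male ICR mice (28–36 g), 15 animals randomised into five groups of three, fasted 16 h. Each group received one oral gavage dose of test compound at 50, 100, 200, 500 or 1000 mg/kg in 5% DMSO, 5% Solution Hs15 and 90% saline. Mortality was recorded over 7 days; body weight, organ weight and tissue histology were assessed after sacrifice.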

Series [4] is described as follows: physchem. The settings on record: pH 6.
For series [5] the following is noted: rats; cited from earlier work.
The conditions of series [6]: cynomolgus monkeys; cited from earlier work.
For series [7] the following is noted: dogs; cited from earlier work.

“(3R,4S,5R)-2-(4-aminopyrrolo[2,1-f][1,2,4]triazin-7-yl)-2-cyclopropyl-5-(hydroxymethyl)tetrahydrofuran-3,4-diol [Compound 2d]” came in with an Inhibition rate in series [1] (at 5 µM) below 10%.
In the case of `CC(C)C(=O)O[C@H]1[C@@H](O)[C@](C#N)(c2ccc3c(N)ncnn23)O[C@@H]1CO` [Compound 5a, (2R,3S,4R,5R)-5-(4-aminopyrrolo[2,1-f][1,2,4]triazin-7-yl)-5-cyano-4-hydroxy-2-(hydroxymethyl)tetrahydrofuran-3-yl isobutyrate], the “stability in SIF (in words)” value in series [2] is on record as “good stability”.
Take `N#C[C@@]1(c2cc(Cl)c3c(N)ncnn23)O[C@H](CO)[C@@H](O)[C@H]1O` [Compound 1a, (2R,3R,4S,5R)-2-(4-amino-5-chloropyrrolo[2,1-f][1,2,4]triazin-7-yl)-3,4-dihydroxy-5-(hydroxymethyl)tetrahydrofuran-2-carbonitrile]: the “anti-SARS-CoV-2 activity (in words)” value in series [1] is given as “loss of the anti-SARS-CoV-2 activity”.
Still for that read-out and setting: then `CCC(CC)COC(=O)[C@H](C)N[P@](=O)(OC[C@H]1O[C@@](C#N)(c2cc(F)c3c(N)ncnn23)[C@H](O)[C@@H]1O)Oc1ccccc1` [Compound 7, 2-ethylbutyl ((S)-(((2R,3S,4R,5R)-5-(4-amino-5-fluoropyrrolo[2,1-f][1,2,4]triazin-7-yl)-5-cyano-3,4-dihydroxytetrahydrofuran-2-yl)methoxy)(phenoxy)phosphoryl)-L-alaninate], with “reduced activity”; and `OC[C@H]1O[C@@H](c2ccc3c(NO)ncnn23)[C@H](O)[C@@H]1O` [Compound 3b, (2S,3R,4S,5R)-2-(4-(hydroxyamino)pyrrolo[2,1-f][1,2,4]triazin-7-yl)-5-(hydroxymethyl)tetrahydrofuran-3,4-diol], with “did not show any antiviral activity”.
Still for that read-out and setting: then `N#Cc1cc([C@]2(C#N)O[C@H](CO)[C@@H](O)[C@H]2O)n2ncnc(N)c12` [Compound 1d, 4-amino-7-((2R,3R,4S,5R)-2-cyano-3,4-dihydroxy-5-(hydroxymethyl)tetrahydrofuran-2-yl)pyrrolo[2,1-f][1,2,4]triazine-5-carbonitrile], with “loss of the anti-SARS-CoV-2 activity”.
On to `N#C[C@@]1(c2cc(F)c3c(N)ncnn23)O[C@H](CO)[C@@H](O)[C@H]1O` [Compound 1c, (2R,3R,4S,5R)-2-(4-amino-5-fluoropyrrolo[2,1-f][1,2,4]triazin-7-yl)-3,4-dihydroxy-5-(hydroxymethyl)tetrahydrofuran-2-carbonitrile], for which the “anti-SARS-CoV-2 activity (in words)” value in series [1] is recorded as “able to inhibit the viral replication”; in series [1] (listed as 3c), “moderate anti-SARS-CoV-2 activity”.
For `CC(C)C(=O)OC[C@H]1O[C@@](C#N)(c2ccc3c(N)ncnn23)[C@H](O)[C@@H]1O` [Compound 5c, ((2R,3S,4R,5R)-5-(4-aminopyrrolo[2,1-f][1,2,4]triazin-7-yl)-5-cyano-3,4-dihydroxytetrahydrofuran-2-yl)methyl isobutyrate], in series [3] (single oral dose), the “well tolerated oral dosage” value is “up to 1000 mg/kg”. In addition, the mortality result in series [3] (single oral gavage 50-1000 mg/kg, 7-day observation period) is “No mortality”. For the same molecule, the “changes in body weight, organ weight, or tissue histology” value in series [3] (single oral gavage 50-1000 mg/kg, after sacrifice) is “No significant changes”.
In turn, `N#C[C@@]1(c2ccc3c(N)ncnn23)O[C@H](CO)[C@@H](O)[C@H]1O` [GS-441524] displayed a solubility in series [4] of 105 µg/mL (≈ 360 µM). In addition, the “F (oral bioavailability)” value was 33% in series [5], 8.3% in series [6] and 85% in series [7].
